Source: PubChem
N-glyco inh: increase of ERlucT glycosylation luciferase signal, primary screen, N-linked glycosylation inhibitor project, D54 ERlucT cells, luminescence, set 2 | D54 ERlucT glycosylation luciferase reporter, 24 h; percent of 100 nM tunicamycin response | reporter increase, % at 12.5 µM | 0.23% of 360,000 active | AID 588692, 2011;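 active = mean luciferase reporter signal, scaled so untreated is 0 and the glycosylation-blocking control 100, at or above a set limit in every replicate; inconclusive = mean reaches the limit but not every replicate does; inactive = mean below the limit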;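 note: luciferase carries N-glycosylation sites so blocking glycosylation raises the light; 0% = median of neutral control wells and 100% = median of 100 nM tunicamycin wells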
T cell modulator: modulators of CD8 T cell-vesicle binding, primary screen, mouse 2C CD8+ T cells, flow cytometry. response (vesicle binding), % at 7 µM. 0.068% of 330,000 active. 2C CD8+ T cell-vesicle binding; stronger effect = lower value;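 active = response, share of CD8 T cells binding vesicles, and their 90th percentile fluorescence all below set limits, cut at about 80% in these data, passing the limit was not always enough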;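 note: values below 100% mean blocked vesicle binding to the CD8+ T cells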
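Assay system: 2C TCR transgenic mouse naive CD8+ T cells, MACS-purified | Read-out: CD8+ gate FL2 mean fluorescence as % of same-row positive control | Signal: High-throughput flow cytometry with anti-B7-1 and anti-CD8 staining | Timing: Binding step 1.5 h, 37 °C, antibody labelling 20 min, ice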
ALR H2O2 inh: inhibitors of human ALR sulfhydryl oxidase, primary screen, biochemical, H2O2 detection, HRP-luminol luminescence, single point | 3.8% of 290,000 active | inhibition, % (concentration not given with the values) | purified ALR, DTT oxidation;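 active = mean replicate inhibition above about 79%, with every replicate also reaching it, limit read from the data; inconclusive = only one of the two criteria met; inactive = mean below limit and not every replicate reaching it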
Target sequence (P55789 whole entry, looked up): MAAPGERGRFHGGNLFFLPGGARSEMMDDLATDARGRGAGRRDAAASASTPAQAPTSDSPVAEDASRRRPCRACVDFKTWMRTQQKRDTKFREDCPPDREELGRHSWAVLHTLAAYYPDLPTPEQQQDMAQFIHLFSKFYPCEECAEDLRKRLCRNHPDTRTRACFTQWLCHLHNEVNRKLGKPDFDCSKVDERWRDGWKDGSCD
* marks the source's active call; other numbers are inactive results; i = inactive; ? = inconclusive; / = no result given. The entries come from a sample that favours hits as a whole.

SMILES	N-glyco inh	T cell modulator	ALR H2O2 inh
COc1ccc(CNC(=O)c2cccc(N(C)C)c2)cc1	2.0	286.7	82.7*
Nc1ccc(C(=O)Nc2nc3ccccc3s2)cc1	-14.6	i	94.3*
COc1ccc(CCn2c(=N)c(C(=O)NC3CCCC3)cc3c(=O)n4cccc(C)c4nc32)cc1	2.7	516.0	-3.2
CCc1nnc(NS(=O)(=O)c2ccc(NC(=O)c3cccc(OC)c3)cc2)s1	2.7	93.9	4.7
CCOC(=O)C1=C(c2ccccc2)NC(=O)NC1c1ccc(OC)cc1 (stereo not given)	-0.7	243.3	5.5
COc1ccc(N2CCN(C(=O)c3ccc4c(c3)OCO4)CC2)cc1	3.0	167.0	84.1*
COc1ccc(/C=N/Nc2nc(=O)[nH]nc2C)cc1OC	1.2	376.7	-17.8
Nc1c(C(=O)N2CCOCC2)sc(=S)n1-c1ccccc1	-1.2	437.4	92.6*
O=C(C[n+]1cc(-c2ccc(F)cc2)n2c1CCC2)Nc1nc(-c2ccccc2)cs1	3.9	236.0	-61.8
NS(=O)(=O)c1ccc(NC(=S)NNC(=O)c2ccc(Br)o2)cc1	2.3	433.0	94.9*
CC(=O)Nc1ccc(/C=N/Nc2nc3ccccc3[nH]2)cc1	-2.7	485.0	/
CCN(CC)C(=N)/C(C#N)=N/Nc1ccc(C)cc1	-3.5	244.3	98.6*
Nc1nc(SCc2ccccc2Cl)nc2nc3c(cc12)CCCC3	-1.5	392.2	-2.2
C/C(=N/OC(=O)c1ccc(C)cc1)c1cccs1	-0.5	423.9	-17.9
Cc1cc(C)n(CCC(=O)N=Nc2c(O)[nH]c3ccccc23)n1	4.5	495.6	/
CN1CCSc2ccc(C(=O)NCc3cccc(F)c3)cc21	-0.5	481.9	92.3*
O=C(O)c1cccc2c(/C=N/Nc3ccccn3)c[nH]c12	0.3	0.0	98.1*
CC(=O)c1ccc(S(=O)(=O)NCc2ccc(C(=O)N(C)CC(=O)Nc3cccc(F)c3)cc2)cc1	0.4	156.6	-3.0
CCCOc1ccc(C(=O)CCC(=O)OCC(=O)N2CCN(S(=O)(=O)c3ccc(C)cc3C)CC2)cc1	-0.7	/	/
CC1Cc2ccccc2N1C(=O)NC1CC(=O)N(c2ccc3c(c2)OCCO3)C1 (stereo not given)	-1.6	743.1	10.9
COc1ccc(S(=O)(=O)CCC(=O)NC2CCCCC2)cc1	-0.4	200.2	10.4
COc1cccc(/C=N/NC(=O)c2c(-c3ccccc3)noc2C)c1O	-8.8	339.0	45.2
Nc1nn(-c2ccccc2)c(N)c1N=Nc1ccc2c(c1)OCO2	4.6	622.4	95.2*
CCc1ccc(N(C(=O)Cn2nnc(-c3ccccc3)n2)C(C(=O)NC2CCCCC2)c2ccccn2)cc1 (stereo not given)	-3.0	301.5	-8.9
COC(=O)Cc1[nH]n(-c2nc3ccccc3s2)c(=O)c1C(C)=Nc1ccc(C)cc1	-6.6	207.3	98.3*
SMILES	N-glyco inh	T cell modulator	ALR H2O2 inh
O=C(Cc1ccc(NC(=O)C2CCCN(C(=O)C3CC3)C2)cc1)Nc1cccc(C(=O)N2CCCCC2)c1 (stereo not given)	0.6	/	/
O=S(=O)(c1ccc2c(c1)CCCN2)N1CCCCC1	-1.9	120.0	8.5
CC1CCc2sc(C(=O)NC3CCCCC3)cc2C1 (stereo not given)	-5.3	139.0	-3.3
CC1(C(=O)OCC(=O)Nc2nnc(-c3ccccc3)o2)CC1(Cl)Cl (stereo not given)	1.6	446.9	41.8
Cc1ccc2[nH]cc(CCNC(=O)c3ccc4c(c3)OCO4)c2c1	2.2	249.1	28.0
Cc1cc(N2CCN(c3ccccc3)CC2)nc(N)n1	0.3	i	97.8*
Cc1ccc(NC(=S)N2CCN(S(=O)(=O)c3ccc(F)cc3)CC2)cc1	-1.8	257.8	-18.1
Cc1ccc2[nH]c(C(=O)NN=C3CCCCC3)c(-c3ccccc3)c2c1	0.1	249.1	/
O=C(CCN1C(=O)C2CC=CCC2C1=O)Nc1ccc(S(=O)(=O)N2CCCCC2)cc1 (stereo not given)	1.4	/	/
COc1cc(C(=O)c2cocc2C(=O)c2ccc3c(c2)OCO3)cc(OC)c1OC	16.3	187.2	-1.8
CCc1cccc(NC(=O)CSCc2nc3sc(C)c(C)c3c(=O)[nH]2)c1	5.1	238.0	0.2
COc1cccc(NC(=O)NCc2ccccn2)c1	3.1	282.8	-12.3
Cc1cccc(NC(=O)CSc2nc(=O)n(CCCN3CCOCC3)c3c2CCCC3)c1	-1.0	250.5	97.6*
CCCc1nc(SCC(=O)c2ccc(OC)cc2)c2ccccc2n1	8.9	570.6	89.6*
CC1(C(=O)NCc2ccc(Cl)cc2)CCN1C(=O)Cc1ccc(Cl)cc1Cl (stereo not given)	-0.4	/	/
O=C(O)c1ccccc1-c1ccccc1C(=O)Nc1ccc2c(c1)CCC2	0.5	189.7	26.2
CCOc1ccc(OCC(=O)OCC(=O)N2CCN(C(=O)c3ccco3)CC2)cc1	2.4	208.9	19.9
CCOC(=O)CSc1nc2cc(OC)ccc2cc1C#N	-6.0	279.7	/
Nc1nc(O)c(Sc2ccccc2[N+](=O)[O-])c(=O)[nH]1	0.9	303.0	-6.5
O=C(CC(=O)Nc1ccccc1[N+](=O)[O-])Nc1ccccc1[N+](=O)[O-]	1.2	230.4	-9.4
CC(Sc1ncnc2sc(-c3ccccc3)cc12)C(=O)NCC1CCCO1 (stereo not given)	-11.6	555.4	-3.7
O=c1[nH]c(/C=C/c2ccc(Cl)cc2Cl)c([N+](=O)[O-])c(=O)[nH]1	1.1	84.4	97.0*
O=C(CCCn1c(=S)[nH]c2cc3c(cc2c1=O)OCO3)N1CCN(C2CCCCC2)CC1	-4.2	495.4	82.7*
COc1cc(/C=N/Nc2nc3ccccc3[nH]2)cc(OC)c1O	-7.7	532.5	99.4*
CCOc1ccccc1/C=C(\C(=O)O)c1ccc(S(=O)(=O)N2CCCCC2)s1	-0.1	543.3	/
SMILES	N-glyco inh	T cell modulator	ALR H2O2 inh
Cc1ccc(NC(=O)CSC2=NCCN2)cc1	20.5	580.8	-3.1
Cc1ccccc1CSc1nsc(N)n1	-1.2	390.2	-123.0
CCOc1ccc(N=Nc2c(C)noc2C)cc1	0.4	149.3	/
COc1cc(C2C(C#N)=C(N)Oc3cc(N)ccc32)cc(OC)c1OC (stereo not given)	31.8*	274.8	-40.2
CC1CC(C)CN(C(=O)C2CCCN(S(=O)(=O)c3cnc[nH]3)C2)C1 (stereo not given)	0.1	83.1	-7.4
Cc1ccn2cc(-c3cccc(S(=O)(=O)N4CCCC4)c3)nc2c1	1.1	361.7	97.4*
Cc1ccc(-c2nc(CS(=O)CC(=O)NCc3ccccn3)c(C)o2)cc1 (stereo not given)	1.5	585.8	99.6*
O=C(O)/C=C\C(=O)Nc1ccc(N2CCN(c3ccc(Cl)c(Cl)c3)CC2)cc1	-0.5	220.8	15.9
CN(C(=O)CSc1ccc2c(c1)OCCO2)c1ccccc1	0.2	200.7	38.0
O=C(O)COc1ccccc1/C=N/n1c(C2CCCCC2)n[nH]c1=S	3.6	223.5	96.6*
Nc1ccccc1Nc1ccc([N+](=O)[O-])cc1[N+](=O)[O-]	1.0	243.5	/
CCCS(=O)(=O)NC(=O)C1(C)CCN(C(=O)Cc2ccc(OC)cc2)C1 (stereo not given)	0.1	/	/
